# B2AR ag – beta2AR agonists driving receptor internalization, primary screen, cell-based, FAP fluorogen, flow cytometry. AID 504454, 2011. actives 0.43% (n = 340,000). Am2.2-beta2AR cells. response, % (no concentration beside the values). Beta-2 adrenergic receptor (Homo sapiens), P07550;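 active = response above a set limit, near 3 SD of response in nonfluorescent compounds, cut at about 42% in these data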
# TLR4-MyD88 BLA – inhibitors of TLR4-MyD88 association in cells, primary screen, cell-based, HeLa CL3-4, BLA complementation, FRET ratio; actives 0.18% (n = 200,000); Toll-like receptor 4 (Homo sapiens) + Myeloid differentiation primary response protein …; inhibition, % at 8.4 µM; HeLa CL3-4 TLR4/MyD88 BLA complementation; in the data active = inhibition above about 25%;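 also: 0% = vehicle and 100% = reference inhibitor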
# ABHD5 PLIN5 PPI – ABHD5-PLIN5 interaction inhibitors, primary screen, cell lysate, split luciferase complementation, luminescence; Perilipin-5 (Homo sapiens) + 1-acylglycerol-3-phosphate O-acyltransferase ABHD5 (Homo …; actives 0.78% (n = 360,000); AID 602281, 2012; inhibition, % at 4 µM; Split G. princeps luciferase complementation, 4 h;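 active = inhibition above the mean inhibition across every tested compound plus 3 SD, cut at about 22% in these data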;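 also: 0% = DMSO only wells and the 100% control is not disclosed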
# TLR9-MyD88 block – inhibitors of TLR9-MyD88 association in cells, primary screen, cell-based, CHO, BLA complementation, fluorescence; inhibition, % at 4.98 µM; Toll-like receptor 9 (Homo sapiens) + Myeloid differentiation primary response protein …; actives 0.21% (n = 340,000); AID 504734, 2011; CCF4 FRET ratio;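 active = inhibition above the mean over all tested compounds plus 3 SD, cut at about 21% in these data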;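 also: 0% = DMSO only wells and 100% = clavulanate BLA inhibitor control wells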
# NOD2-RIPK2 inh – NOD2-RIPK2 binding disruptors in cells, primary screen, fluorescence, CHO cells, BLA complementation. CCF4 ratio. inhibition, % at 4.98 µM. Receptor-interacting serine/threonine-protein kinase 2 (Homo sapiens), O43353. AID 624267, 2012. actives 0.38% (n = 360,000); in the data active = inhibition above about 21%;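 also: 0% = vehicle only and 100% = reference blocker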
# Target sequence (O43353 whole entry, looked up): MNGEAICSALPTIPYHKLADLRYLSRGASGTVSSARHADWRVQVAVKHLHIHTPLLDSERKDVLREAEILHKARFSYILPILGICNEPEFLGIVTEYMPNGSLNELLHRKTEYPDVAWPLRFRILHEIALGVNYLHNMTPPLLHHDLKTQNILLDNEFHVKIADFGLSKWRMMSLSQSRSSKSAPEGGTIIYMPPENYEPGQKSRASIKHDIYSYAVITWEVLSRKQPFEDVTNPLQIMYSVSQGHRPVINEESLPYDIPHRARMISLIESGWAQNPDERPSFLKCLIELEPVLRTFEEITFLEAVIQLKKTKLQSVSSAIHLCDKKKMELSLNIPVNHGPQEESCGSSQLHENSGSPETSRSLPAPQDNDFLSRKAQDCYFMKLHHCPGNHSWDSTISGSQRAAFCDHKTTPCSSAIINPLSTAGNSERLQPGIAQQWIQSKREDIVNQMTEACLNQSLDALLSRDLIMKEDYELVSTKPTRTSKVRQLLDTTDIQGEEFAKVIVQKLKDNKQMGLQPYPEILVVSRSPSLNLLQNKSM
# Dynein cargo inh – inhibitors of GR-EGFP nuclear translocation, primary screen, dynein cargo transport inhibitor project, imaging, high-content, 3617.4 mouse cells; test concentration mostly 20 µM; stimulated with dexamethasone, 1 µM; stronger effect = lower value; actives 0.47% (n = 220,000); z-score, hits read low;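 active = plate z-score of nuclear minus cytoplasmic receptor signal below a set negative limit, without overly bright fluorescence or cell loss, cut at about -3.5 in these data, passing the limit was not always enough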;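 also: z-score of nuclear minus cytoplasmic ring GR-EGFP intensity difference per well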
#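 medium = tetracycline-free induction medium containing charcoal-stripped FBS | probe or stimulus = dexamethasone, 1.0 µM final | timing = 48 h induction, then 1 h compound, then 30 min agonist, 37 °C | detection = automated 10x imaging of fixed Hoechst-stained cells | read-out basis = nuclear versus cytoplasmic GR-EGFP signal, averaged per well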
# ABHD5-PLIN5 conf – ABHD5-PLIN5 interaction inhibitors, confirmation, biochemical, luminescence | shares compounds with ABHD5 PLIN5 PPI | inhibition, % at 4 µM | actives 67% (n = 2,200); in the data active = inhibition above about 23%;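 also: 0% = DMSO vehicle wells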
# HNF4 split-luc – HNF4 dimerization inhibitors, counter-screen for ABHD5-PLIN5 interaction inhibitor project, biochemical, split-luciferase complementation, luminescence | AID 651674, 2012 | inhibition, % at 4 µM | actives 77% (n = 2,200) | shares compounds with ABHD5 PLIN5 PPI;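 active = mean inhibition across replicate wells exceeding the computed hit threshold, cut at about 13% in these data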;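 also: light from luciferase halves that rejoin when HNF4 fusion proteins dimerize; 0% = DMSO only wells and the 100% control is not given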
# * marks the source's active call; other numbers are inactive results; x = no result given. This is a sample that favours compounds with a hit; in the whole collection about 1.6% have one here.
SMILES,B2AR ag,TLR4-MyD88 BLA,ABHD5 PLIN5 PPI,TLR9-MyD88 block,NOD2-RIPK2 inh,Dynein cargo inh,ABHD5-PLIN5 conf,HNF4 split-luc
O=C(NC1CCCCC1)C(C1CC1)n1c(=O)c(-c2ccco2)nc2ccccc21 (configuration not stated),x,x,65.5*,x,-9.2,x,71.0*,34.1*
COc1cc(C=c2c3ccccc3n3c2cc(-c2ccccc2)[n+]3C)cc(OC)c1OC,-9.3,x,-27.8,-18.3,-17.0,x,x,x
Cc1c(C(=O)c2no[n+]([O-])c2C(=O)c2cnn(C)c2C)cnn1C,9.7,-14.1,28.9*,0.9,-0.7,-3.09,57.5*,74.2*
CC(=O)/C=C/c1ccc2ccccc2n1,15.4,7.7,85.1*,-0.6,14.4,-1.62,83.6*,91.1*
O=C(CC1S/C(=N/N=C/c2c[nH]c3ccccc23)NC1=O)Nc1ccccc1 (configuration not stated),9.1,13.2,23.2*,-9.6,0.8,2.01,19.6,11.3
O=C(CC(C(=O)O)c1ccc(F)cc1)c1ccc(Cl)cc1 (configuration not stated),-2.3,x,4.3,-3.2,-1.9,x,x,x
CSc1nnc(NC(=O)c2nc(S(=O)(=O)Cc3cccc(C)c3)ncc2Cl)s1,24.4,x,29.9*,10.2,13.9,x,85.5*,56.0*
O=C(Nc1ccccc1)C(=O)c1c[nH]c2ccccc12,12.8,x,-5.9,1.8,2.2,x,x,x
N#CC1=C(N)NC(=S)C(C(N)=O)C1c1ccc([N+](=O)[O-])cc1 (configuration not stated),-3.2,-12.9,52.0*,-4.1,1.0,0.419,-35.0,-16.7
CCn1c(SCC(=O)Nc2cccc(NC(C)=O)c2)nnc1-c1ccco1,0.1,x,-2.4,1.6,-7.6,x,x,x
O=c1[nH][nH]c2c1[C@H](c1ccc(F)cc1)O[C@H](CCc1ccccc1)C2,x,x,27.1*,x,-1.4,x,14.6,36.4*
COc1ccc(NC(=O)CCC(=O)c2cc(C)sc2C)cc1,4.6,x,-1.0,-2.8,-6.3,x,x,x
O=C(c1cccnc1)N1CCN(Cc2cccc(Br)c2)CC1,14.4,1.0,23.8*,-7.8,-13.5,-1.05,1.4,7.9
CCOC(=O)/C(=C\c1ccc(Cl)cc1)c1nc2sc(C)c(C)c2c(=O)[nH]1,50.6*,6.6,46.0*,6.5,6.3,-3.36,99.0*,77.4*
Cc1cc(Br)cn2c(CC(C)(C)C)c(-c3cccc(Cl)c3)nc12,x,x,-4.9,x,-7.4,x,x,x
COCOCCn1cc(CN2CCS(=O)(=O)N(Cc3ccc(-c4ccc(OC)c(OC)c4)cc3)C(CC(C)C)C2=O)nn1 (configuration not stated),x,x,-0.4,5.9,6.0,x,x,x
Cc1ccc2nsnc2c1S(=O)(=O)N(Cc1ccco1)Cc1cc2cccc(C)c2[nH]c1=O,15.3,-0.2,-7.3,-1.2,0.1,-0.471,x,x
Cc1sc2nc3c4ccccc4c(NCc4ccco4)nn3c(=O)c2c1C,-8.3,-0.2,31.6*,-4.1,-5.4,-0.753,45.9*,62.8*
Cc1ccc(S(=O)(=O)/N=C2\C=C(Nc3cccc(C(=O)O)c3)C(=O)c3ccccc32)c(C)c1,12.9,x,-6.7,3.2,-4.9,x,x,x
CCOC(=O)C1CCCN(C(=O)c2cc(Nc3ccc(OC)cc3)nc3ccccc23)C1 (configuration not stated),4.8,-5.5,28.6*,0.4,2.1,-0.0151,42.3*,x
COc1cc(/C=C/C(=O)c2ccc(C)cc2)ccc1OCC#N,3.8,9.7,45.0*,6.8,-8.7,-2.99,72.4*,54.3*
O=C(N/N=C/c1ccc(N2CCOCC2)o1)c1ccccc1[N+](=O)[O-],4.6,-5.1,21.7,-7.5,-5.5,-0.349,x,x
Cc1nnc(NC(=O)c2nc(S(=O)(=O)Cc3ccccc3C)ncc2Cl)s1,10.0,x,31.4*,10.3,11.1,x,72.4*,48.5*
CCOC(=O)N1CCN(C(=O)C[C@@H]2C[C@@]3(C(=O)OCC)CCC=C3N(Cc3ccc(Cl)cc3Cl)C2=O)CC1,x,x,25.7*,x,-11.7,x,35.1*,-1.9
O=C(/C=C/c1ccc(OCc2ccccc2)c(OCc2ccccc2)c1)c1cccnc1,4.0,16.4,26.1*,0.3,2.2,-2.42,87.1*,77.8*
SMILES,B2AR ag,TLR4-MyD88 BLA,ABHD5 PLIN5 PPI,TLR9-MyD88 block,NOD2-RIPK2 inh,Dynein cargo inh,ABHD5-PLIN5 conf,HNF4 split-luc
CCc1nnc(NC(=O)c2nc(S(=O)(=O)Cc3ccccc3)ncc2Cl)s1,0.0,x,34.3*,2.8,18.4,x,69.3*,48.2*
c1ccc(CNc2nc(-c3ccccc3)nc3ccccc23)cc1,-7.8,x,-2.9,4.2,-1.6,x,x,x
CNC(=O)NC(=O)C(c1ccccc1)N(C)CC1COc2ccccc2O1 (configuration not stated),-6.6,x,3.4,5.3,-0.4,x,x,x
O=C(CC(Nc1ccccc1Cl)C(=O)O)c1ccccc1 (configuration not stated),12.8,0.5,82.6*,-4.2,6.9,1.22,29.1*,96.6*
C#CC[N+](C)(C)CCCCCCCC,6.2,-4.8,-3.7,-14.1,-2.9,0.704,x,x
O=C(NC1CCCCC1)Oc1cc2oc(=O)sc2cc1Br,1.1,x,42.5*,-8.7,-7.7,-0.818,-20.9,41.9*
CCCCn1c(N)c(N(CCOC)C(=O)CCCn2c(=O)oc3ccccc32)c(=O)[nH]c1=O,14.8,x,-3.2,-5.3,-6.2,x,x,x
COc1ccc(/C=C/C(=O)c2ccccc2)cc1Cn1nnc2ccccc21,1.8,5.7,30.8*,1.7,1.3,-1.16,72.8*,65.8*
CCCCN1CC(N(C)CCN(C)C)CS1(=O)=O (configuration not stated),x,x,9.4,x,-11.3,x,x,x

# From PubChem BioAssay
